We go through 18 molecules from PubChem BioAssay.

Assay [1] in a line: OD615 S. cerevisiae growth inhibition, permissive medium, pilot counter-assay, permissive growth control for S. cerevisiae lifespan shortening project (AID 705;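 active means growth inhibition above 25% in both replicates, a cutoff set 3 SD above the mean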). Conditions: OD615, 24 h, at 10 µM, hits give high values. In outline:
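Material: engineered DeaD yeast; compound dosing: one dose 10 µM, DMSO 0.25% final; measure: yeast growth inhibition indicated by reduced 24 h OD615; detection: OD615 turbidity read; incubation: cells pre-grown 4 h, then 24 h compound exposure, 30 °C humidified; medium: permissive synthetic complete medium with raffinose and galactose carbon sources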

Assay [2] can be described thus: Restrictive medium S. cerevisiae growth inhibition, OD615, pilot screen of yeast lifespan reduction project, restrictive growth control (AID 706;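 active means growth inhibition above a set limit, 3 SD over mean compound inhibition, in both replicates, cut at about 43% in these data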;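 further: modified DeaD lifespan yeast strain shifted to restrictive glucose medium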). Conditions: OD615, 48 h, at 10 µM, hits give high values. A digest of the protocol:
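material = engineered S. cerevisiae DeaD strain | medium = glucose-based CSMM-D restrictive medium | times = 4 h pre-incubation, 48 h exposure at 30 °C | technique = OD615 absorbance reading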

Assay [3] can be described thus: viability gain of MRP-1-high H69AR cells under doxorubicin, pilot screen, MRP-1 activator project, CellTiter-Glo, duplicate (AID 807).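 Further: compound pretreatment 18-22 h then 72 h combined with doxorubicin; 0% = doxorubicin alone and 100% = vehicle without doxorubicin.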 Conditions: H69AR viability with doxorubicin, CellTiter-Glo luminescence; at 10 µM; hits give high values. (In general: ATP-based viability assays read luminescence as a measure of living cells.)
Assay [4] can be described thus: growth suppression of beta-catenin knockout HCT116, pilot screen, human colon tumor cells (AID 823;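 active means cell viability at or below a set limit in both duplicate runs, the limit being the all-compound median minus 4 SD, cut at about 23% in these data, passing the limit was not always enough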;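 further: 0% = wells killed by 20 µM Hyamine and 100% = untreated DMSO cell wells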). Conditions: CellTiter-Glo, 60 h, at 10 µM, hits give low values.
Assay [5] can be described thus: growth suppression of PTEN-deleted HCT116, pilot screen, cell-based, HCT116 clonal line, CellTiter-Glo (AID 824;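 active means viability at or below 27.92% in each of two runs, the all-compound median minus 4 SD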;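 further: 0% = 20 µM Hyamine control and 100% = vehicle cell control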). Conditions: 60 h, at 10 µM, hits give low values.
The nature of assay [6]: inhibitors of the yeast RAM network, pilot screen, dse1pr::URA3 reporter, 5-FOA selection (AID 869;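 active means inhibition over a set limit, the all-compound mean plus 3 SD, in both replicate runs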;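 further: 0% = DMSO wells with no growth and 100% = 10 µM 1-NA-PP1 with full growth; RAM network block rescues cells from 5-FOA so hits raise OD615 growth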). Conditions: S. cerevisiae dse1pr::URA3 5-FOA growth, OD615, 2 d; at 10 µM; hits give high values; strain carries analog-sensitive mutant Cbk1 kinase.
Assay [7] in a line: RAM signaling pathway blockade in yeast – S. cerevisiae, Pdr1DBD-CYC8 efflux-inhibited sensitized strain, primary screen (AID 1298;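 active means RAM network inhibition above 8.4% in each of two replicates, 3 SD over the compound average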;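 further: 0% = DMSO untreated cells without growth and 100% = 10 µM 1-NA-PP1 full growth; higher means more yeast growth rescued from 5-FOA killing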). Conditions: S. cerevisiae cbk1-as DSE1-URA3 strain, 5-FOA growth OD615, 2 d; at 50 µM; hits give high values.

Values without a mark were called inactive. Inconclusive results are not listed. Calls of active or inactive are those of the source.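 How the source made its calls, unless noted: active means viability increase at or above a cutoff of the median across tested compounds plus 3 SD (cut at about 8.5% in these data, passing the limit was not always enough); inconclusive means some gains above the cutoff, reason not given; inactive means the rest.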

In general, viability refers to a read-out of living cells in per cent, often relative to untreated cells. Broadly, the inhibition is the change of the read-out against control, counted positive when it falls. Consider `CCOC(=O)C1=C(N)OC2=C(C(=O)CCC2)C1c1cccs1` (stereo unspecified), for which the values for the growth inhibition in assay [1] and in assay [2] were -0.655% and 5.78%, respectively. Further, the viability increase in assay [3] was 0.3%. In addition, the viability is 108% in assay [4] and 104% in assay [5]. Moreover, the inhibition in assay [6] is 0.345%. In addition, the RAM network inhibition in assay [7] was 2.67%.
Take `CC1CN(Cc2nc3c(c(=O)n(C)c(=O)n3C)n2Cc2cccc(Cl)c2)CC(C)O1` (stereo unspecified): the growth inhibition in assay [1] is -4.24%; in assay [2], -9%. Further, in assay [3], the viability increase is -2.03%. The values for the viability in assay [4] and in assay [5] were 100% and 90.8%, respectively. Further, in assay [6], the inhibition was 0.74%. For the same molecule, the RAM network inhibition in assay [7] is 2.81%.
In the case of `CCOC(=O)c1ccc2[nH]c(C)cc(=O)c2c1`, the growth inhibition in assay [1] was -1.86%; in assay [2] it was 1.21%. Moreover, the viability increase in assay [3] was -0.4%. In addition, the viability in assay [4] and in assay [5] was 98% in each case. Further, the inhibition in assay [6] is 1.35%. For the same molecule, in assay [7], the RAM network inhibition is 9.46%.
`O=C1CC(c2ccc(S(=O)(=O)NCc3ccccc3)cc2)CN1` (stereo unspecified): the figures for the growth inhibition in assay [1] and in assay [2] were -7.82% and -21%, respectively. Further, in assay [3], the viability increase is -2.13%. Further, the results for the viability in assay [4] and in assay [5] were 101% and 87.9%, respectively. The inhibition in assay [6] is 1.56%. In addition, the RAM network inhibition in assay [7] is 1.23%.
Take `CCC(CC)C(=O)Nc1cc(=O)n(C)c(=O)n1C`: the growth inhibition in assay [1] is -3.07%; in assay [2], 8.82%. Besides, the viability increase in assay [3] is -0.82%. Further, the viability in assay [4] was 92.8%; in assay [5], 87.4%. Further, the inhibition in assay [6] is 0.18%. For the same molecule, in assay [7], the RAM network inhibition was -2.19%.
As to `CCCSc1nc2c(cnn2-c2ccc(C)c(C)c2)c(=O)[nH]1`, the values for the growth inhibition in assay [1] and in assay [2] were -8.57% and -3.42%, respectively. In assay [3], the viability increase was -1.72%. Also, the viability was 93.2% in assay [4] and 69.9% in assay [5]. The inhibition in assay [6] was 2.58%. Also, the RAM network inhibition in assay [7] is 4.37%.
With `O=C(Nc1ccc(-c2nc3cccnc3s2)cc1)c1ccco1`, the growth inhibition is -4.68% in assay [1] and 9.91% in assay [2]. Besides, in assay [3], the viability increase is -3.43%. Also, the figures for the viability in assay [4] and in assay [5] were 90% and 80.4%, respectively. Also, the inhibition in assay [6] was 1.75%. In assay [7], the RAM network inhibition is -1.95%.
For `CN(C)CCNc1ncnc2c1cnn2-c1ccc(Cl)cc1`, the growth inhibition was -13.2% in assay [1] and -3.57% in assay [2]. Also, the viability increase in assay [3] was -7.01%. In addition, the viability in assay [4] was 4.33% (active); in assay [5], 4.63% (active). The inhibition in assay [6] is 1.62%. Further, in assay [7], the RAM network inhibition is 3.07%.
For `CC(NC(=O)C1CCC1)c1ccc2c(c1)OCO2` (stereo unspecified), the growth inhibition is -10% in assay [1] and -5.42% in assay [2]. Also, the viability increase in assay [3] is -2.08%. In addition, the viability is 97.5% in assay [4] and 91.7% in assay [5]. Moreover, the inhibition in assay [6] is 1.67%. For the same molecule, the RAM network inhibition in assay [7] is 0.83%.
As for `Cc1nn(-c2ccccc2)c(Cl)c1C(=O)Nc1c(C)n(C)n(-c2ccccc2)c1=O`, the growth inhibition in assay [1] is -9%; in assay [2], -23%. Also, in assay [3], the viability increase was -0.99%. Further, the viability in assay [4] was 102%; in assay [5], 94.3%. The inhibition in assay [6] was 0.935%. In assay [7], the RAM network inhibition was 3.15%.
For the molecule `CCOC(=O)N1CCN(C(=O)C2CCN(C(=O)c3cc4sccc4n3CC)CC2)CC1`, the values for the growth inhibition in assay [1] and in assay [2] were -16.3% and -18.7%, respectively. Further, in assay [3], the viability increase was -3.05%. The viability in assay [4] was 91.7%; in assay [5], 98.9%. The inhibition in assay [6] is 0.825%. Besides, the RAM network inhibition in assay [7] was 3.06%.
In the case of `COc1ccccc1C(=O)NC(CCSC)C(=O)NCC(c1ccco1)N(C)C` (stereo unspecified), the figures for the growth inhibition in assay [1] and in assay [2] were -10.1% and -0.55%, respectively. Further, the viability increase in assay [3] was -2.48%. For the same molecule, the values for the viability in assay [4] and in assay [5] were 87.2% and 89.5%, respectively. In addition, the inhibition in assay [6] is 1.89%. The RAM network inhibition in assay [7] was 1.92%.
For the molecule `N#CCc1nc2n(n1)Cc1ccccc1-2`, the figures for the growth inhibition in assay [1] and in assay [2] were -6.24% and -25.7%, respectively. For the same molecule, in assay [3], the viability increase is 0.02%. For the same molecule, the viability in assay [4] is 105%; in assay [5], 96.8%. The inhibition in assay [6] is 3.54%. Moreover, the RAM network inhibition in assay [7] was 2.06%.
For the molecule `O=C(O)c1cccnc1SC1CC(=O)N(c2cccc(C(F)(F)F)c2)C1=O` (stereo unspecified), the growth inhibition in assay [1] is -15.3%; in assay [2], -3.59%. Also, the viability increase in assay [3] is 0.62%. Besides, the results for the viability in assay [4] and in assay [5] were 103% and 101%, respectively. In addition, the inhibition in assay [6] was 1.56%. In assay [7], the RAM network inhibition was 3.58%.
`Cc1ccn2cc(-c3ccc(S(=O)(=O)N4CCOCC4)cc3)nc2c1`: the growth inhibition in assay [1] is -2.96%; in assay [2] it was 6.53%. Besides, in assay [3], the viability increase was 2.12%. Further, the viability was 106% in assay [4] and 102% in assay [5]. Further, in assay [6], the inhibition is 1.6%. Further, the RAM network inhibition in assay [7] is 1.79%.
On to `Cc1ccc(S(=O)(=O)CCc2nc3ccccc3n2CCC#N)cc1`, for which the growth inhibition was 4.59% in assay [1] and 0.82% in assay [2]. Also, the viability increase in assay [3] is -7.34%. The results for the viability in assay [4] and in assay [5] were 23.5% (active) and 18.7% (active), respectively. Moreover, in assay [6], the inhibition was 0.995%. For the same molecule, the RAM network inhibition in assay [7] was 0.01%.
On to `COc1ccccc1NC(=O)CSc1ncn[nH]1`, for which the growth inhibition in assay [1] is -3.71%; in assay [2], -11%. Moreover, the viability increase in assay [3] is 1.06%. Further, the viability in assay [4] is 98.2%; in assay [5], 101%. Moreover, the inhibition in assay [6] is -0.045%. The RAM network inhibition in assay [7] was 2.9%.
Regarding `Fc1ccc(CN2CCCCCCC2)cc1F`, the growth inhibition was -3.83% in assay [1] and -9.1% in assay [2]. The viability increase in assay [3] is -3.13%. In addition, the figures for the viability in assay [4] and in assay [5] were 92.2% and 95.7%, respectively. Further, the inhibition in assay [6] is -0.325%. Besides, the RAM network inhibition in assay [7] is 0.52%.
